For experiment [1], the target named is Lysine-specific demethylase 5A (Homo sapiens, UniProt P29375). The experiment is described as follows: Inhibition of KDM5A (unknown origin) using H3K4me3 peptide and 2-oxoglutarate as substrate after 1 hr by FDH-coupled assay. The procedure, abridged:
(§1)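 Run as the FDH-coupled KDM4C format, with compounds in DMSO and activity relative to a DMSO control. KDM4A was used at 0.37 mg/mL final with H3K9me3 peptide. KDM5A was used at 0.64 mg/mL final with H3K4me3 peptide. Values are means of two experiments.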

The target of experiment [2] is T1, Lysine-specific demethylase 7A (Homo sapiens, UniProt Q6ZMT4).
T1 sequence (Q6ZMT4 whole entry): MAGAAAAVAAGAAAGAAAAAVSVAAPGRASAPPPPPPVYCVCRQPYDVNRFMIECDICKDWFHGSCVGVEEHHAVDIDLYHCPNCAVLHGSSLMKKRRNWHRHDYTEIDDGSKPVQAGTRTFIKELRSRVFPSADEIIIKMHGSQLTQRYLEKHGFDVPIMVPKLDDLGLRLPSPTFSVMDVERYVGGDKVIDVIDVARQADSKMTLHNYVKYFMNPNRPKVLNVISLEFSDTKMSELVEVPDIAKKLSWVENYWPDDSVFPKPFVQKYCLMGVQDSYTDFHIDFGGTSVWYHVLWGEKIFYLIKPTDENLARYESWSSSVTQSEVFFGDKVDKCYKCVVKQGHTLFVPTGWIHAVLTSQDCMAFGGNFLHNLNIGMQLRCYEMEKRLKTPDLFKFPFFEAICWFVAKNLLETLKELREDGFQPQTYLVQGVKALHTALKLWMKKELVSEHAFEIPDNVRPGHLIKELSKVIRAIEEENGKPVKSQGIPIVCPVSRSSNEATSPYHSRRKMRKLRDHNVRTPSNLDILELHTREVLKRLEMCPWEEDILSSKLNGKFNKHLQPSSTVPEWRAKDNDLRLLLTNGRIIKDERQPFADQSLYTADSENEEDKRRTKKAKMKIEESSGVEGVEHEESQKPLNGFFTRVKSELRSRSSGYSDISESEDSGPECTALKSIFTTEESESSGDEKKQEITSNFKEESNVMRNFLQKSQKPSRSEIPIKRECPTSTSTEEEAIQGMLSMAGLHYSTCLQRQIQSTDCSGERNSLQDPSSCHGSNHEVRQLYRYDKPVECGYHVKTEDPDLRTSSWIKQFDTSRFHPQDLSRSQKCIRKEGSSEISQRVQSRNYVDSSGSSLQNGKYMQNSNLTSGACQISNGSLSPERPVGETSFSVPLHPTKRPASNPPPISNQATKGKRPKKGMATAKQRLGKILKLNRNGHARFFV
The experiment is described as follows: Inhibition of KDM7A (unknown origin) using K27me2 peptide as substrate by MALDI assay.

For a further experiment, the system named is HeLa. The experiment is described as follows: Growth inhibition of human HeLa cells after 48 hrs by MTT assay. The experiment is classed as functional. The procedure, abridged:
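Cells were seeded at 5000/well in RPMI 1640 with 10% FBS and allowed to attach overnight, then exposed for 48 h at 37 °C in 5% CO2. MTT was added for 3 h, and the dye was solubilized in HCl–2-propanol and read at 560 nm (reference 750 nm).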
In general terms: Tetrazolium assays rely on reduction of a dye to a coloured formazan, in cell work by metabolically active cells.

Experiment [3] has as its target T2, Lysine-specific demethylase 4A (Homo sapiens, UniProt O75164).
T2 sequence (O75164 whole entry): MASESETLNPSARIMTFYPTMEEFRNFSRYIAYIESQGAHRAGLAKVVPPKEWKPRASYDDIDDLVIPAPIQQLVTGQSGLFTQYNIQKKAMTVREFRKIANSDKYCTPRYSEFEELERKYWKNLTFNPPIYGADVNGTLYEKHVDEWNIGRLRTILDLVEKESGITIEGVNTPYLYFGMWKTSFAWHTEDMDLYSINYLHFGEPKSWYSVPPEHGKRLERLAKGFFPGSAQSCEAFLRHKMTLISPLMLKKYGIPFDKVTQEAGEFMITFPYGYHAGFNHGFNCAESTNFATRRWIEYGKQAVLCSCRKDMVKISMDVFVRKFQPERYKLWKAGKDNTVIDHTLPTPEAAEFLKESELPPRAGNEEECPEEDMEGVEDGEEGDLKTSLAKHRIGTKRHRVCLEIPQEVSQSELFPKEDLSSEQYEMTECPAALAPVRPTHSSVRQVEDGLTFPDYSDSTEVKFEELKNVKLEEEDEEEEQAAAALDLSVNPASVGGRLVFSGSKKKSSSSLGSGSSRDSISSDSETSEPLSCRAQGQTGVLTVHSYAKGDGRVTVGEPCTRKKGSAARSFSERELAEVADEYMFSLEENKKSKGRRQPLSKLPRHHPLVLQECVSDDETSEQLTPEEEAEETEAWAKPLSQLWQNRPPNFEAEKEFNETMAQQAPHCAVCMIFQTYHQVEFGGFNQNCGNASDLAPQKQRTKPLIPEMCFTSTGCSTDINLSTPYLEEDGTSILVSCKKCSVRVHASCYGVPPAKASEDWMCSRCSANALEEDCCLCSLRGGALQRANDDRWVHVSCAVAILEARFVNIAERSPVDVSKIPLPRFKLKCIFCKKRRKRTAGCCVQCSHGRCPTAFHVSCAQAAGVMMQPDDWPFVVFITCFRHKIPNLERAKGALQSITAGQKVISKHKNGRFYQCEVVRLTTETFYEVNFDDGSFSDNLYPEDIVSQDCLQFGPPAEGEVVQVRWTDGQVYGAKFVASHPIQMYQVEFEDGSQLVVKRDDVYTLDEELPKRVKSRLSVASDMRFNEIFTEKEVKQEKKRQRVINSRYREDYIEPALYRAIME
The experiment is described as follows: Inhibition of KDM4A (unknown origin) using H3K9me3 peptide and 2-oxoglutarate as substrate after 1 hr by FDH-coupled assay. An outline of the steps:
as §1

Sequence of Lysine-specific demethylase 5A (P29375 whole entry): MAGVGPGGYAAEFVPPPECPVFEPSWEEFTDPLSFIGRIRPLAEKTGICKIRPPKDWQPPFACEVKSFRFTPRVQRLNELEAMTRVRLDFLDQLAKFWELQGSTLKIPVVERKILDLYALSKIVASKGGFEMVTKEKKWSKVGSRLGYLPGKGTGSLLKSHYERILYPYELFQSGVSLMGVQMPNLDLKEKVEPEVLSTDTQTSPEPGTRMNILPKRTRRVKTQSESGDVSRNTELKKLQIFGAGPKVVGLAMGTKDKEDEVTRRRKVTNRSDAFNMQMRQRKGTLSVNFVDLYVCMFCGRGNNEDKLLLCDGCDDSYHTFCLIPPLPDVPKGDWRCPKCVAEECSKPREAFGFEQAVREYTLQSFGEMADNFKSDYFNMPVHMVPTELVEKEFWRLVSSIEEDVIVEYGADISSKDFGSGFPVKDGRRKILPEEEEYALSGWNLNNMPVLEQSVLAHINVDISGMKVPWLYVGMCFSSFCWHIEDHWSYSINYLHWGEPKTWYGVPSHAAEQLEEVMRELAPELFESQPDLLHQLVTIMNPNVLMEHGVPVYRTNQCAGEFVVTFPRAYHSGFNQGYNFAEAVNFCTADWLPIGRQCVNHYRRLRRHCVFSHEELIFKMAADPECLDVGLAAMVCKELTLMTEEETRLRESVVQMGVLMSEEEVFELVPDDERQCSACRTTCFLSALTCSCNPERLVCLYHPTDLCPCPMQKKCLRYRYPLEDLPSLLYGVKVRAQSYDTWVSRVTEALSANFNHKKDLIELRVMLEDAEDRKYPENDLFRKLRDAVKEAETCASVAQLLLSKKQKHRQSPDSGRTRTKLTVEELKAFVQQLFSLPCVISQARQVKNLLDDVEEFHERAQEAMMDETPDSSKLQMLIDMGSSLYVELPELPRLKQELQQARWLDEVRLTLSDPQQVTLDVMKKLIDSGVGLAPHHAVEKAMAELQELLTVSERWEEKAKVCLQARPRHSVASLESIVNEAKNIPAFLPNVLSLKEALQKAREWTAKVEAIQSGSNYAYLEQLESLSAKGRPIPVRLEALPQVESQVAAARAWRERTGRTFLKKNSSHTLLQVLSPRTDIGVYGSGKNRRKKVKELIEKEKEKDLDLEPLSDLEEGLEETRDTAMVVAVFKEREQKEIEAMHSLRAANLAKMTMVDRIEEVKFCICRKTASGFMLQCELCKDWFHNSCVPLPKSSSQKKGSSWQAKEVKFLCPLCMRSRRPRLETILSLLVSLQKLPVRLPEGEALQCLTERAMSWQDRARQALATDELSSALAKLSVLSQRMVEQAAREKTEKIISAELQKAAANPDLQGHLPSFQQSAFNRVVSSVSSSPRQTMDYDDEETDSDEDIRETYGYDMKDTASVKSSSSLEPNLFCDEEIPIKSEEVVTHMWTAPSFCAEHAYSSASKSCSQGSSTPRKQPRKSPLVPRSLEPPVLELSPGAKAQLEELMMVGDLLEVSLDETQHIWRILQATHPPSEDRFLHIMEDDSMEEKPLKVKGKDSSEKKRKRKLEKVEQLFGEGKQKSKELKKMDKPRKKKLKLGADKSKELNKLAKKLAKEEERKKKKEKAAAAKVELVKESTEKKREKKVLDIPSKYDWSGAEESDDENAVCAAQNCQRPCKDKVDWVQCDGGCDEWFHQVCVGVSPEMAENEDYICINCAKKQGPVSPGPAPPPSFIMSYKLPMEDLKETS

Turning to `O=C(O)CCN(O)C(=O)CCCCCCCCC1CC1`, the IC50 (usually the midpoint of a concentration-inhibition curve) in experiment [1] was 55 µM; in experiment [2], 0.2 µM; in experiment [3], more than 120 µM. Moreover, the GI50 – broadly, the concentration that inhibits growth by half – with HeLa was 40 µM.
As for `CN(C)CCCCCCCCC(=O)N(O)CCC(=O)O`, the IC50 in experiment [1] stood at 13 µM; in experiment [2] it was 1.6 µM; in experiment [3] it was 0.8 µM. The GI50 in the experiment with HeLa was more than 470 µM.

For the origin of these results see ChEMBL document CHEMBL2424657, “Identification of the KDM2/7 histone lysine demethylase subfamily inhibitor and its antiproliferative activity” (J Med Chem, 2013).
